In ChEMBL document CHEMBL5247671, “Design and Synthesis of Pyrazole-Based Macrocyclic Kinase Inhibitors Targeting BMPR2” (ACS Med Chem Lett, 2023) one finds ΔTm, inhibition and Kd data, which are given here for 1 compound.

Experiment [1] deals with Cyclin-dependent kinase 2 (Homo sapiens) (UniProt P24941). As to the kind of experiment: Binding affinity to recombinant CDK2 (unknown origin) assessed as change in melting temperature at 10 uM by DSF assay. An outline of the steps: (§1)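 Differential scanning fluorimetry on an in-house panel of 90 recombinant kinases. Stabilization is read as the shift in melting temperature (ΔTm) relative to ligand-free protein. Staurosporine served as the positive control, and binding was also compared against its ΔTm.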
Background: In DSF a fluorescence change marks the thermal transition of the protein.

Experiment [2] concerns the target T1, Bone morphogenetic protein receptor type-2 (Homo sapiens) (UniProt Q13873).
T1 sequence (whole entry): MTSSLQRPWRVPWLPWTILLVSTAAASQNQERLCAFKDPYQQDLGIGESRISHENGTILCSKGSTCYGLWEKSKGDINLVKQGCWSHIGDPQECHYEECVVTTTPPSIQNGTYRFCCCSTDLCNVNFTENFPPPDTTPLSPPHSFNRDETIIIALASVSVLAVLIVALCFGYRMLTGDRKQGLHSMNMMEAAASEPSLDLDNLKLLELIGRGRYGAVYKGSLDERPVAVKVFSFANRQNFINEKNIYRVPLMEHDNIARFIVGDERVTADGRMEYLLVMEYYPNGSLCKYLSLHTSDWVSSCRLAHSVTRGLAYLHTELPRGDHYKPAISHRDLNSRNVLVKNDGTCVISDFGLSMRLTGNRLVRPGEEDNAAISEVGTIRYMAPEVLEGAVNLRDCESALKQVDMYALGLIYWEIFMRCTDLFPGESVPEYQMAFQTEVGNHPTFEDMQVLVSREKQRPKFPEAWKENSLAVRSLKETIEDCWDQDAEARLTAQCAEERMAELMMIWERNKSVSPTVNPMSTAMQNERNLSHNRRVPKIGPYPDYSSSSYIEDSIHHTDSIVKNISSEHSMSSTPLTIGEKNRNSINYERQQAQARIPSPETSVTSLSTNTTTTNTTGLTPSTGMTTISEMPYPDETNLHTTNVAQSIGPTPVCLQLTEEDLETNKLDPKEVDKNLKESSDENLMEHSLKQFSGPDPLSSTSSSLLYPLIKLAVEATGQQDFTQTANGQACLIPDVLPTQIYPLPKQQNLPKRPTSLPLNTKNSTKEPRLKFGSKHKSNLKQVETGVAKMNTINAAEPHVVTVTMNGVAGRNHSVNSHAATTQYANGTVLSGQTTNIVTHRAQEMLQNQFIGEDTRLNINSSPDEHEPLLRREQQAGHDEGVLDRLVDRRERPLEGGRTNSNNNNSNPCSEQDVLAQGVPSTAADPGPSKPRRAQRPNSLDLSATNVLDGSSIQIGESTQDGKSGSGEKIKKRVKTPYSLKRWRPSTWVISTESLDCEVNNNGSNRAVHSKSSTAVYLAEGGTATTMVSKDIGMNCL
As to the kind of experiment: Inhibition of recombinant BMPR2 (unknown origin) at 10 uM by DSF assay relative to […].

Experiment [3] has as its target T2, Bone morphogenetic protein receptor type-2 (Homo sapiens, UniProt Q13873).
T2 sequence (Q13873 whole entry): T1 sequence (whole entry)
As to the kind of experiment: Inhibition of BMPR2 (unknown origin) assessed as dissociation constant by ITC assay. In short, it runs like this:
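Binding measured by isothermal titration calorimetry against the recombinant BMPR2 kinase domain. Thermodynamic binding parameters, including the dissociation constant, were derived from the titration data.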

Experiment [4] deals with Serine/threonine-protein kinase 24 (Homo sapiens) (UniProt Q9Y6E0). As to the kind of experiment: Binding affinity to recombinant MST3 (unknown origin) assessed as change in melting temperature at 10 uM by DSF assay. In short, it runs like this:
as §1

Experiment [5] deals with MAP/microtubule affinity-regulating kinase 3 (Homo sapiens) (UniProt P27448). As to the kind of experiment: Binding affinity to recombinant MARK3 (unknown origin) assessed as change in melting temperature at 10 uM by DSF assay. In short, it runs like this: as §1
Chain of MAP/microtubule affinity-regulating kinase 3 (Homo sapiens) (P27448 whole entry, looked up): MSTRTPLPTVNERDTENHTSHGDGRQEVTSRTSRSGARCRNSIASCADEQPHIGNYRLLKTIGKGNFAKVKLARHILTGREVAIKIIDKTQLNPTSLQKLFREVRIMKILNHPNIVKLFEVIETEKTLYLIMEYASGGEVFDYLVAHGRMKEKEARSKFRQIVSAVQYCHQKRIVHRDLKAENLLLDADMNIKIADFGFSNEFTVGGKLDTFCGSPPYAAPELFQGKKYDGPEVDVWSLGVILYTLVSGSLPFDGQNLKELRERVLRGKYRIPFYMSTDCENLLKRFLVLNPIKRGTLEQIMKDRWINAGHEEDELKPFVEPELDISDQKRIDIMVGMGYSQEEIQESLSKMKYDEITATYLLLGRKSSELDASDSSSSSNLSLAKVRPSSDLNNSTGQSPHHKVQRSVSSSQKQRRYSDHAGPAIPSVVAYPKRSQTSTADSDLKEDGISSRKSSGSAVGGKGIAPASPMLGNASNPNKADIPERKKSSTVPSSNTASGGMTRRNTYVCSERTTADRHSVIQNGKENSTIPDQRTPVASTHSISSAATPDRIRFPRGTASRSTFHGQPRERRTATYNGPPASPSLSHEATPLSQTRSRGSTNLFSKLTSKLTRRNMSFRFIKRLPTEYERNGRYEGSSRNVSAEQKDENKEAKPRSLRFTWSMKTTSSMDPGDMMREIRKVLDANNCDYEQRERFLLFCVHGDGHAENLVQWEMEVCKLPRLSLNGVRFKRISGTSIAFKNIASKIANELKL
In experiment [6] the target is Vascular endothelial growth factor receptor 1 (Homo sapiens) (UniProt P17948). As to the kind of experiment: Binding affinity to recombinant FLT1 (unknown origin) assessed as change in melting temperature at 10 uM by DSF assay. An outline of the steps: as §1
Chain of Vascular endothelial growth factor receptor 1 (Homo sapiens) (P17948 whole entry): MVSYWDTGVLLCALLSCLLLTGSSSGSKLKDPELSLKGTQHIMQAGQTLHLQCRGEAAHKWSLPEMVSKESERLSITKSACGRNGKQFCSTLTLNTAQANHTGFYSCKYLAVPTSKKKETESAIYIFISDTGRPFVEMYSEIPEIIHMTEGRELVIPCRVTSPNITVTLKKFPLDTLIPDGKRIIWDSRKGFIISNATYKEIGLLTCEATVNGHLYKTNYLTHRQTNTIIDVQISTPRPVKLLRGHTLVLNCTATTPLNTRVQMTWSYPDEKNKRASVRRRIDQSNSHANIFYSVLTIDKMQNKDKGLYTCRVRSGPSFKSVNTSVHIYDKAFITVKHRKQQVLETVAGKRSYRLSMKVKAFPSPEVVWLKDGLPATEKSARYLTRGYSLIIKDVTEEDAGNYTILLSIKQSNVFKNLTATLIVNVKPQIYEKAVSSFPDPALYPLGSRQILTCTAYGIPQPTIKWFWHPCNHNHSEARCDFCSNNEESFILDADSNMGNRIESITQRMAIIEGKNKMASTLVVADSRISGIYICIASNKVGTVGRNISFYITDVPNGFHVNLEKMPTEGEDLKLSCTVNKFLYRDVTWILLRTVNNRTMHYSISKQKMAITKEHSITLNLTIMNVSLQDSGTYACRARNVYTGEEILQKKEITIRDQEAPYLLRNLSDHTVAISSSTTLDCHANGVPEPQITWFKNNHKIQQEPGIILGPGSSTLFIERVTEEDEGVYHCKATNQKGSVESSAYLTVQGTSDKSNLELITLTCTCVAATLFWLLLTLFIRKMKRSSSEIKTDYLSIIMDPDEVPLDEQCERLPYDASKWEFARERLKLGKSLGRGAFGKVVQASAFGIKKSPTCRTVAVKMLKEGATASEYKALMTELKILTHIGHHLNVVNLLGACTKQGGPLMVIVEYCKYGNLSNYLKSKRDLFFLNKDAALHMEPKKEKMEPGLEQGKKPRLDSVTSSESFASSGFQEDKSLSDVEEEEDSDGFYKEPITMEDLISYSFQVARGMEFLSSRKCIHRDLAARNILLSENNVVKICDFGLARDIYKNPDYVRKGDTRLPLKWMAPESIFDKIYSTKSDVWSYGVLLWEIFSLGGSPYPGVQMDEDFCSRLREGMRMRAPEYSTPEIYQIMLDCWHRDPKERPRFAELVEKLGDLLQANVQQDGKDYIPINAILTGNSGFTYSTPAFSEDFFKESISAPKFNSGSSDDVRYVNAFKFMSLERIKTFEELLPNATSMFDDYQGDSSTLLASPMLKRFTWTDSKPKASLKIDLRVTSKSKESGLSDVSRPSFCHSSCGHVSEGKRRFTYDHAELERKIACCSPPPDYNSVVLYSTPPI
For experiment [7], the target named is T3, Tyrosine-protein kinase Mer (Homo sapiens) (UniProt Q12866).
T3 sequence (whole entry): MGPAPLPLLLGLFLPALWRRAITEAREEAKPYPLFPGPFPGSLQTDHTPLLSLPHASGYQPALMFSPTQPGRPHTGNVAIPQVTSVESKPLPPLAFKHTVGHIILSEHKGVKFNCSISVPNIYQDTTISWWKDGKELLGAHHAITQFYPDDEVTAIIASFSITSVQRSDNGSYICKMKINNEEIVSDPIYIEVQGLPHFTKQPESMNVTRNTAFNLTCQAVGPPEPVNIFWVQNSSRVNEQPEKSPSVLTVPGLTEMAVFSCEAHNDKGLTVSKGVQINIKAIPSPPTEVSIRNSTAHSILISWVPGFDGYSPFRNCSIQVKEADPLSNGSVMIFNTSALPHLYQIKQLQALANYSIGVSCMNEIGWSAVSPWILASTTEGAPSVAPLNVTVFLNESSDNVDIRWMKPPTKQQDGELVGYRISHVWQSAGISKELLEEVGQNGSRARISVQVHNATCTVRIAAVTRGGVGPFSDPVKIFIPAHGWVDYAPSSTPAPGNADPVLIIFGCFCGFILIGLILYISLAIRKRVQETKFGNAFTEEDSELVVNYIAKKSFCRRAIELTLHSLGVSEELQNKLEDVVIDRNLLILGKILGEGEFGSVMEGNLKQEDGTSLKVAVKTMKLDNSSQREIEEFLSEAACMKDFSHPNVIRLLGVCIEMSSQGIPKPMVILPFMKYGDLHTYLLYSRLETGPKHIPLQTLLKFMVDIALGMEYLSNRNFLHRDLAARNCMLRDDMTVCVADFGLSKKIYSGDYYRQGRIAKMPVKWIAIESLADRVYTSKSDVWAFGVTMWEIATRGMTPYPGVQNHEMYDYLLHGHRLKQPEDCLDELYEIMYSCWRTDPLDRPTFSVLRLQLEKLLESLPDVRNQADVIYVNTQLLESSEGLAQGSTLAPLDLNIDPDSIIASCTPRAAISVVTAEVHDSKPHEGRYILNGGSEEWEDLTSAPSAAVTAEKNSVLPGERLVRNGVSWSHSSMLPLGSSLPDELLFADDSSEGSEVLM
As to the kind of experiment: Inhibition of recombinant MERTK (unknown origin) at 10 uM by DSF assay relative to staurosporine. An outline of the steps:
as §1

Chain of Serine/threonine-protein kinase 24 (Homo sapiens) (Q9Y6E0 whole entry, looked up): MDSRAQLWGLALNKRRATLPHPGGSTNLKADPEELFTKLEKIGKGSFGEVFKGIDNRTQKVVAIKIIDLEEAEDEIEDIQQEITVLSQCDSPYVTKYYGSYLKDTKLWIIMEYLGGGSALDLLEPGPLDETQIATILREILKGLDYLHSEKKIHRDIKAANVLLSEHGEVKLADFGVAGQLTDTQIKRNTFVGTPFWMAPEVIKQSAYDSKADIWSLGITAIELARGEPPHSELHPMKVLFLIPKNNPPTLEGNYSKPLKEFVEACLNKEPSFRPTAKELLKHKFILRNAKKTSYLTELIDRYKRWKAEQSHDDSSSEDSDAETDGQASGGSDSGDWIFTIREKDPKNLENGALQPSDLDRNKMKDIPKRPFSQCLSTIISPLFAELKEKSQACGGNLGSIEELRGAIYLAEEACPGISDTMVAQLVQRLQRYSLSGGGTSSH

Regarding `O=C1NCCc2ccc(cc2)Nc2nccc(n2)Nc2cc1[nH]n2`, the thermal shift (ΔTm) is 3.3 °C in experiment [1], 3.2 °C in experiment [4], 3.9 °C in experiment [5] and 4.2 °C in experiment [6]. The results for the inhibition in experiment [2] and in experiment [7] were 103% and 48%, respectively. The Kd in experiment [3] came to 83.5 nM.

Usually ΔTm stands for the change in melting temperature against a reference sample. In general, inhibition refers to the drop in the measured response relative to a control, in per cent. As a reminder, the Kd is the equilibrium constant for the complex coming apart.
